OX1R antag-1 – human HCRTR1 antagonism | O43613 | CHO/OX1R cells, Fluo-8 calcium fluorescence, orexin A | inhibition, % at 5 µM | 330,000 compounds, 0.43% hits | AID 434989;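 active = inhibition above its plate's threshold, mean inhibition of all tested compounds on the plate plus 3 SD, cut at about 37% in these data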;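 also: 0% = orexin A challenge wells and 100% = SB-334867-A antagonist wells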
Target sequence (O43613 whole entry, looked up): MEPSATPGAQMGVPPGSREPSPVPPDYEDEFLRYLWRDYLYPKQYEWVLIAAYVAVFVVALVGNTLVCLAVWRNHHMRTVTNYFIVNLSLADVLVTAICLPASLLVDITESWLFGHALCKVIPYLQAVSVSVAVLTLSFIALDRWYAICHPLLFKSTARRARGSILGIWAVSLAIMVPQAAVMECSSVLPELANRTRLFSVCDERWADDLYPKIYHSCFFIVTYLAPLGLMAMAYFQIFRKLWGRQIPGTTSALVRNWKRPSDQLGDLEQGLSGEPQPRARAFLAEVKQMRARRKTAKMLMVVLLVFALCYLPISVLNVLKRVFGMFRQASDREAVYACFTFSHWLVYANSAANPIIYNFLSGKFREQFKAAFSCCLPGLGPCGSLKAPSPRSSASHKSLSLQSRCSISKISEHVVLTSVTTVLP
CHO parental Ca – counter-screen: ATP calcium response change in parental CHO cells; parental CHO-K1, ATP-induced calcium, Fluo-8 fluorescence; inhibition, % at 5.6 µM; 330,000 compounds, 0.63% hits; AID 463079;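 active = inhibition above that plate's mean sample inhibition plus 3 SD, cut at about 26% in these data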;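 also: 0% = ATP-challenged DMSO wells and 100% = DMSO wells without ATP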
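material = parental CHO cells | also added = ATP as calcium-mobilizing challenge | dosing = single point at 5.6 µM | detection = intracellular calcium via Fluo-8 no-wash fluorescent dye | read-out = % inhibition | benchmarks = low control ATP plus DMSO, high control DMSO only | repeats = one well per compound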
OX1R antag-2 – OX1R (human) antagonism. O43613. OX1R-expressing cells, FRET antagonist read-out. inhibition, % at 6.6 µM. 330,000 compounds, 1.8% hits. AID 485270; in the data active = inhibition mostly above about 38%, no sharp cut-off; inactive = mostly below about 40%;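 also: 0% = agonist challenge alone and 100% = reference antagonist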
GPR7 antag – antagonists of human GPR7 (neuropeptides B/W receptor 1). GPR7-expressing cells, fluorescence antagonist assay. P48145. 290,000 compounds, 1.1% hits. inhibition, % at 4.4 µM; in the data active = inhibition above about 16%, passing the limit was not always enough;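 also: cells stimulated with the agonist NPW; 0% = agonist with vehicle and 100% = vehicle without agonist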
GalR3 antagonist – human GalR3 antagonism; O60755; HEK293 GalR3-CNG cAMP membrane potential fluorescence; galR3 body fused to GalR1 C-terminus; inhibition, % at 3 µM; 360,000 compounds, 0.44% hits; AID 651719;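 active = inhibition above the screen-wide average plus 3 SD, cut at about 13% in these data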;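 also: forskolin and galanin both at EC90 stimulate the cells; cAMP rise reported by CNG channel membrane potential dye signal; 0% = forskolin plus galanin with DMSO and 100% = forskolin alone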
The depositor's hits bear a star; · = no result given. Sampled rows, rich in hits. Any-hit rate of the full collection: about 3.1%.

SMILES	OX1R antag-1	CHO parental Ca	OX1R antag-2	GPR7 antag	GalR3 antagonist
C=CCNc1nc2cc(-c3ccccc3C)sc2c(=O)n1C	·	·	·	·	-6
COC(=O)c1cccc(NC(=O)Nc2ccc(Cl)cc2)c1	24	46*	21	-8	-5
O=C(CCc1ccccc1)Nc1cccc(NC(=O)CCc2ccccc2)c1	19	-29	48*	2	-3
CN(C)c1ccc2c(c1)Sc1cc(N(C)C)ccc1N2C(=O)c1ccccc1	-6	38*	33	0	-8
CCn1c(O)c(C=Nc2ccccc2)sc1=S	-21	-14	59*	-1	-6
O=C(O)Cn1c(SCCOc2ccccc2)nc2ccccc21	8	-11	43*	-5	-5
O=C(/C=C(\Nc1cc(Cl)c(Cl)c(Cl)c1)c1ccccc1)c1ccccc1	·	·	·	·	-5
Cn1c(SCC(=O)N/N=C/c2cc([N+](=O)[O-])ccc2O)nnc1-c1ccccc1	-14	-19	1	6	3
COc1ccc(C(=O)CSc2nnc(-c3cccnc3)n2Cc2ccco2)cc1	-31	-6	24	-12	-1
COc1cccc2ccc(CC(O)(c3ccccc3)c3ccccc3)nc12	·	·	·	·	-1
CCN1C(=O)N[C@H]2C[C@@H](c3ccccc3)[C@@H](C)[C@@H](C(=O)N3CCCC3)C[C@H]21	·	·	·	·	-5
COC(=O)N1C[C@H](OC(=O)c2ccc(-c3ccccc3)cc2)[C@H]2C[C@@H]1c1ccccc1O2	·	·	·	·	-5
CC(C)C[C@@H](CN1CCC[C@H]1CN1C(=O)C(=O)NC[C@@H]1Cc1ccc(O)cc1)N1C[C@H](Cc2ccc(O)cc2)N(CCc2ccccc2)C(=O)C1=O	·	·	·	·	2
COCCNC(=O)c1ccc2c(c1)S(=O)(=O)c1cc(Cl)ccc1C2=O	-11	-21	42*	·	0
O=C(CCC(=O)c1ccc(F)cc1)OCc1nnc(-c2ccc([N+](=O)[O-])cc2)o1	-2	-9	41*	·	-6
O=C(NCCc1ccccn1)c1c(-c2ccsc2)sc2ccccc12	-22	-32	48*	·	-9
O=c1n(Cc2ccccc2)c(O)c2n1Cc1ccccc1N=C2c1ccccc1	·	·	·	·	-5
C=CCN1C(=O)c2cccc3c(N4CCCCC4)ccc(c23)C1=O	6	16	31	-12	-4
CN(C)C(/C=C/Nc1ccc([N+](=O)[O-])cc1)=C(C#N)C#N	-4	-6	58*	-8	-3
CSc1ccc(/C=N/N(C)S(=O)(=O)c2ccc(C)cc2)cc1	7	63*	15	-20	-10
Cc1ccc(-c2nn(-c3ccccc3)cc2/C=C/C(=O)OCC(=O)NC2CC2)o1	77*	83*	46	0	-8
CCC(=O)N(c1nnc(SC(C)C(=O)Nc2ccc(N3CCOCC3)cc2)s1)C1CC1 (centres undefined)	·	·	·	·	-3
Cc1cn([C@H]2C[C@H](O)[C@@H](CNC(=O)[C@H](N)Cc3cn(COCc4ccccc4)cn3)O2)c(=O)[nH]c1=O	·	·	·	·	-6
CCn1c(SCC(=O)c2ccc(Cl)cc2)nnc1-c1cccs1	-4	-3	30	10	-8
CC1(C(=O)NCc2ccccc2Br)CCN1Cc1ccc2ccccc2c1 (centres undefined)	·	·	·	·	-7
SMILES	OX1R antag-1	CHO parental Ca	OX1R antag-2	GPR7 antag	GalR3 antagonist
COc1ccc(C(O)c2nc(-c3ccccc3OC)cs2)cc1 (centres undefined)	·	·	·	·	-8
Cc1ccc(-n2c(-c3ccccc3)c[n+]3c2CCC3)cc1	-6	-9	23	10	-6
CC(=O)Nc1cccc(-c2csc(Nc3ccccn3)n2)c1	-10	-12	61*	4	-7
CCn1c2ccccc2c2cc(/C=N/NC(=O)c3ccccc3)ccc21	67*	-22	92*	-2	-4
O=C(NC(=S)NCc1cccnc1)c1ccc([N+](=O)[O-])cc1	-17	-11	75*	1	-3
COc1cccc(C(=O)Oc2cc3c4c(c2)C(C)=CC(C)(C)N4C(=O)C3=O)c1	21	16	22	4	24*
O=C(Nc1cc(-c2nc3ncccc3o2)ccc1Cl)c1cccs1	-33	-23	67*	-9	-4
CCn1nnc(NC(=O)c2ccc(-c3ccccc3[N+](=O)[O-])o2)n1	-7	-3	10	-2	-7
CCOC(=O)C1=C(C)N2C(=C(C#N)[C@@H]1c1ccc(C(=O)OC)cc1)SC[C@@]2(O)C(C)(C)C	17	0	53*	1	5
Cn1ncc2c1NC(c1ccc(F)cc1)SCC2=O (centres undefined)	·	·	·	·	-3
O=C(CCNS(=O)(=O)c1cccc2nsnc12)NCc1ccccc1	-16	-1	77*	-9	6
Clc1ccc2nc3c4ccccc4cnn3c2c1	3	-24	69*	-5	-7
COc1ccc(OC)c2c1C(=O)C(Cl)=C(Cl)C2=O	69*	75*	104*	-1	-6
Clc1cccc(Cc2c(-c3ccccc3)nc3c4ccccc4ccn23)c1	·	·	·	·	-7
C[C@H]1O[C@@H](O[C@H]2[C@@H](O)C[C@H](O[C@H]3[C@@H](O)C[C@H](O[C@H]4CC[C@@]5(C)[C@H](CC[C@@H]6[C@@H]5C[C@@H](O)[C@]5(C)[C@@H](C7=CC(=O)OC7)CC[C@]65O)C4)O[C@@H]3C)O[C@@H]2C)C[C@H](O)[C@@H]1O	-5	-9	8	3	23*
CCOC(=O)c1cccc(NC(=O)c2cnccn2)c1	-7	-6	7	-6	-2
Cc1cc(Cl)ccc1OCC(=O)NNC(=O)C1CCN(c2ncnc3sc(C)c(C)c23)CC1	21	1	33*	·	-6
CCOc1ccc(C(CC(=O)O)NC(=O)C2c3ccccc3Oc3ccccc32)cc1 (centres undefined)	0	6	19	7	-7
COc1ccc2nc3ccccc3nc2c1N	-17	-20	55*	5	-3
Cc1cc(NC(=O)c2cc3cccc([N+](=O)[O-])c3[nH]2)ccc1F	6	5	46*	-1	1
CC(=O)c1cccc([N+](=O)[O-])c1	-10	-9	5	·	-2
COc1ccc(CC2=CC(=O)c3ccccc3C2=O)cc1	-4	4	39*	-4	-12
COc1ccc2cc3cc(C(=O)NCCCN4CCC(C)CC4)oc3nc2c1	-19	-4	46*	-13	·
Cc1nc2ccc([N+](=O)[O-])cc2c(=O)n1Cc1ccc(Br)cc1	-2	2	22	22	-10
CC1(Oc2cccnc2Cl)CCN(Cc2ccc(OC(F)(F)F)cc2)C1 (centres undefined)	·	·	·	·	-7
CC(SCC(=O)Nc1ccc(S(=O)(=O)N2CCCCC2)cc1)C(=O)O (centres undefined)	-6	-17	12	19*	2
COCc1c(C(=O)OCc2nc3ccsc3c(=O)[nH]2)oc2ccccc12	11	-20	28*	·	-4
O=C(NCc1ccccn1)Nc1cc(Cl)cc(Cl)c1	3	29*	8	25	-2
